Screening results from PubChem.
Rows were chosen to be rich in hits. Some 1.7% of all compounds tested hit in one or more screens of this group.
DNMT1 block = blocks human DNA methyltransferase DNMT1; DNMT1 molecular beacon, Hinp1I cleavage, fluorescence; inhibition (reported as % activation of signal), % at 10 µM; AID 588458; P26358; 360,000 compounds, 0.83% hits; in the data active means inhibition above about 50%
Scp-1 inhibitor = inhibitors of human Scp-1 phosphatase; 340,000 compounds, 0.88% hits; Recombinant Scp1, phosphopeptide, malachite green phosphate absorbance; Q9GZU7; inhibition, % at 20 µM; AID 493091;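 active means inhibition above about 50% at 20 µM, limit read from the data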;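 further: plate controls were DMSO wells with enzyme for no effect and wells lacking enzyme for full effect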
Target sequence (Q9GZU7 76-261 limits assumed): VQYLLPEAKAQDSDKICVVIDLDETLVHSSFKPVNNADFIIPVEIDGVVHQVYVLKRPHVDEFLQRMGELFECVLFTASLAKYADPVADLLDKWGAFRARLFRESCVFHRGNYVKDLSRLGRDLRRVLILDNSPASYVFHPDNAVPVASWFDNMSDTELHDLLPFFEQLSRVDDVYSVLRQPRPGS
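Incubation: 45 min enzyme reaction at room temperature / System: truncated SCP-1 phosphatase (76-261aa) / Reagent: Phospho 17-mer peptide substrate / Buffer or medium: Acidic Tris acetate buffer with magnesium and detergent / Signal: absorbance at 630 nm / Doses: one concentration, 20 µM, with 1.0% DMSO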
STEP block = STEP (human) phosphatase inhibition | P54829 | inhibition, % at 20 µM | recombinant STEP, OMFP fluorogenic substrate, fluorescence | AID 588621 | 360,000 compounds, 0.25% hits;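 active means inhibition at 20 µM, scaled per plate between control wells, above about 37%, limit read from the data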;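 further: 0% = DMSO with enzyme and substrate and 100% = substrate only without enzyme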
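Material: STEP (striatal-enriched tyrosine phosphatase) enzyme, cell-free; Compound dosing: 20 µM single dose in 1% DMSO; Technique: fluorescence read at 480 nm ex / 540 nm em; Times: reaction 20 min, ambient temperature; Medium: 50 mM Bis-Tris pH 6.0 with 2.5 mM DTT and 0.005% Tween 20; Also added: OMFP at 25 µM.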
LMPTP block = blocks human LMPTP phosphatase | AID 651560 | 360,000 compounds, 0.22% hits | inhibition, % at 20 µM | recombinant LMPTP-A, OMFP fluorogenic substrate, fluorescence intensity | P24666;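 active means compounds that cut the enzyme signal by at least half of the control window in the single-dose screen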;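 further: plate controls were DMSO wells with enzyme plus substrate for no effect and substrate without enzyme for full effect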
Target sequence (P24666 whole entry, looked up): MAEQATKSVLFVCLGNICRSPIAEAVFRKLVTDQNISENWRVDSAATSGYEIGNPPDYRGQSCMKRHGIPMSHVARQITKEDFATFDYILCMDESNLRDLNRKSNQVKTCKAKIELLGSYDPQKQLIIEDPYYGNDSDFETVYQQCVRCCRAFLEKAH
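Buffer or medium: Bis-Tris pH 6.0, DTT, detergent; Assay system: LMPTP-A enzyme; Quantity: 0.625 nM enzyme; Detection: endpoint fluorescence intensity; Times: 50 min dark incubation at room temperature; Controls: substrate-only low control, DMSO enzyme-plus-substrate high control; Doses: single 20 µM dose; Read-out: percent inhibition versus substrate-only and uninhibited controls; Reagent: 400 µM OMFP.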
SUMO1 PPI mod = SUMO1-SIM interaction modulation; inhibition, % at 20 µM; P63165; AID 602429; SUMO1 binding to a labelled peptide, TR-FRET, 1 h; 360,000 compounds, 0.33% hits; in the data active means inhibition above about 37%
Target sequence (P63165 whole entry, looked up): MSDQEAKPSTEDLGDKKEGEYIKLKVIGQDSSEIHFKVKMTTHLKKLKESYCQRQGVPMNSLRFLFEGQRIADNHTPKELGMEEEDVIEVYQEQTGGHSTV
Scp-1 conf = confirmation of human Scp-1 phosphatase inhibitors; shares compounds with Scp-1 inhibitor; recombinant SCP-1 catalytic domain, phosphate release, malachite green absorbance; inhibition, % at 20 µM; 2,500 compounds, 61% hits; AID 540281;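 further: plate controls were DMSO with enzyme for no effect and buffer wells lacking enzyme for full effect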
Scp-1 MG ctr = interferes with malachite green readout, flagging false Scp-1 hits | 2,500 tested, under 10 active | apparent inhibition (interference), % at 20 µM | shares compounds with Scp-1 inhibitor | Colorimetric interference counterscreen, malachite green absorbance 630 nm;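 further: compounds added after enzyme reaction finished so only phosphate colour detection is probed; plate controls were DMSO wells with completed Scp-1 reaction for no effect and substrate wells lacking enzyme for full effect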
Scp1 DSF = Scp-1 (human) binding by thermal shift | shares compounds with Scp-1 inhibitor | Recombinant SCP1, Sypro Orange thermal shift Tm | thermal shift relative to vanadate control, % at 40 µM | 1,500 compounds, 25% hits;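 active means substances whose mean melting-temperature shift, as a percentage of the reference inhibitor's shift, reaches about 5.3%, limit read from the data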;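 further: 0% = Tm of DMSO wells and 100% = Tm with sodium orthovanadate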
* = called active by the depositor; . = not tested or not shown.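 How the source made its calls, unless noted: active means inhibition of at least 30% at 20 µM; inactive means the rest.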

SMILES	DNMT1 block	Scp-1 inhibitor	STEP block	LMPTP block	SUMO1 PPI mod	Scp-1 conf	Scp-1 MG ctr	others
CCc1nnc(NC(=O)CCC(=O)N2CCN(Cc3ccc(OC)c(F)c3)CC2)s1	3	-3	5	-2	1	.	.
COc1ccccc1N1CCN(C(=O)c2cn(C)c3ccc(S(=O)(=O)N4CCOCC4)cc3c2=O)CC1	1	-14	-4	-1	14	.	.
CN1OC[C@@H]2CN(S(=O)(=O)c3ccccc3)[C@H](c3ccc(-n4ccnc4)cc3)C[C@@H]21	1	.	-1	-2	3	.	.
CCOC(=O)c1cc(C#N)c(SCC(=O)c2cc(C#N)c(SC)nc2C)[nH]c1=O	-4	89*	6	2	14	23	-12
O=C(O)C(F)=C(c1ccccc1)c1ccccc1	1	52*	2	-3	4	-10	-7
O=C(Nc1cccnc1Cl)c1cc2c(s1)-c1ccccc1OC2	12	-6	-3	0	-7	.	.
CN(C)C(=O)c1ccc(OCC(F)(F)F)nc1	3	79*	-2	-1	-1	-9	-15
CCCCCC(=O)N1C[C@@H](n2cc(-c3ccc(F)cc3)nn2)[C@H](O)C[C@@H]1c1ccc(OC)cc1	6	.	3	-1	5	.	.
COc1ccc(NC(=O)Nc2ccc3c(c2)C(=O)N([C@H](C)CO)C[C@H](C)[C@@H](CN(C)C(=O)Nc2ccccc2)O3)cc1	4	71*	-4	-1	10	8	-10
Cc1cc(NC(=O)c2cc(C)on2)no1	1	3	-3	0	1	.	.
COc1ccc(CN2C[C@H](O)COC[C@@H]3O[C@H](CC(=O)NCc4ccncn4)CC[C@H]32)cc1	.	.	.	0	1	.	.
COc1ccc2c(c1)c(=O)oc1cc(OCC(=O)N3CCCC(C)C3)ccc12 (centres undefined)	13	33	9	4	8	.	.
Cc1ccccc1N=C1NC(=O)/C(=C/c2cccn2-c2cccc(C(=O)O)c2)S1	.	66*	.	.	.	65*	-7	Scp1 DSF=4
CCOC(=O)/C=C1\CN(CCC(C)C)S(=O)(=O)c2ccccc21	2	59*	0	0	-8	31*	-20	Scp1 DSF=-23
CC(=O)c1sc(NC(=O)C2CC(=O)N(Cc3ccccc3)C2)nc1-c1ccccc1 (centres undefined)	-2	-6	1	1	-10	-24	-22
Cn1c(CCN2CCN(c3ccccn3)CC2)nc2cc(NC(=O)COc3ccc([N+](=O)[O-])cc3)ccc21	1	-9	0	71*	29	.	.
COc1ccc(CCNC(=S)NNC(=O)c2c(Br)c(C)nn2C)cc1OC	-1	-2	0	-2	9	.	.
Cc1c(C(=O)N2CCN(c3ccccc3)CC2)sc2nc3n(c(=O)c12)CCC3	0	-5	0	-1	1	.	.
Cn1c(SCC(=O)Nc2ccccc2)nc(O)cc1=O	-7	-4	2	-1	7	-7	-4
Cc1ccc(-n2[nH]c(C)c(/C=N/Nc3ccc([N+](=O)[O-])cc3[N+](=O)[O-])c2=O)cc1	-26	61*	19	10	-11	80*	-14	Scp1 DSF=11*
Cc1ccc(C)c(OCC(=O)Nc2ccc(C(=O)O)cc2NC(=O)COc2cc(C)ccc2C)c1	-2	-6	-3	-1	1	.	.
CCOc1ccc(N2CC(C(=O)Nc3ccc(N4CCOCC4)cc3)CC2=O)cc1 (centres undefined)	-2	-1	-2	-1	-2	-2	-14
COc1ccc(NC(=S)N(CCCN2CCOCC2)C(C)c2cc3ccccc3o2)cc1 (centres undefined)	-1	64*	3	-3	-1	-12	-9
CC1C=CC=CC=CC=CC=CC=CC=CC(OC2OC(C)C(O)C(N)C2O)CC2OC(O)(CC(O)CC(O)C(O)CCC(O)CC(O)CC(=O)OC(C)C(C)C1O)CC(O)C2C(=O)O (centres undefined)	94*	89*	2	2	24	65*	-14	Scp1 DSF=-9
O=C(CSc1n[nH]c(C2CCCC2)n1)NC1CCCC1	1	64*	-4	1	-2	2	-5
SMILES	DNMT1 block	Scp-1 inhibitor	STEP block	LMPTP block	SUMO1 PPI mod	Scp-1 conf	Scp-1 MG ctr	others
CCOC(=O)[C@]12CCCC=C1N(Cc1ccccc1)C(=O)[C@H](CC(=O)NCc1cccc3ccccc13)C2	.	.	.	3	10	.	.
COc1cccc(CNC(=O)Cn2cccc2)c1	1	5	-3	-1	-2	.	.
O=C(N/N=C/C=C\c1ccccc1[N+](=O)[O-])c1cccs1	0	4	0	-1	-20	.	.
Cc1ccc(C)c(N2CCN(S(=O)(=O)c3ccc4c(c3)C(C)(C)C(=O)N4C)CC2)c1	-4	3	-2	4	0	.	.
Cc1cc(C(=O)NCc2ccc(F)cc2)n(-c2ccccc2)n1	-1	-12	1	-3	-3	.	.
N#CC1=C(N)n2c(s/c(=C\c3ccco3)c2=O)=C(C#N)C1c1ccco1 (centres undefined)	95*	63*	11	11	32	71*	-5	Scp1 DSF=18*
CC(C)C[C@H]1CN([C@@H](Cc2ccccc2)CN2CCC[C@H]2CN2C(=O)C(=O)NC[C@@H]2Cc2ccc(O)cc2)C(=O)C(=O)N1CC1CCCCCC1	.	.	.	4	15	.	.
Cc1ccc2c(c1)C1OCCC1C1N2C(=O)C2C(C(=O)O)C3C=CC21O3 (centres undefined)	20	77*	2	0	2	34*	-17	Scp1 DSF=4
Cc1ccc(S(=O)(=O)N2CCN(C(=O)c3cccc(-n4cccc4)c3)CC2)cc1	32	86*	4	6	11	43*	-5	Scp1 DSF=0
O=C(CCN1C(=O)C2C3CCC(C3)C2C1=O)Nc1cccc(Cl)c1 (centres undefined)	0	2	-2	-2	-1	.	.
Cc1cc(C)c(NC(=O)COc2nc3ccccc3nc2C)c(C)c1	0	58*	0	-2	-1	-18	-13
Cc1c(Cl)c(C(F)F)nn1CC(=O)NC1C(=O)N2C(C(=O)O)=C(CSc3nnnn3C)CSC12 (centres undefined)	27	68*	7	1	13	56*	-19	Scp1 DSF=5
Cn1c(=O)c2c(nc(Cl)n2CC(=O)NC2(C#N)CCCCC2)n(C)c1=O	1	7	0	-1	-1	.	.
Cc1oc2c(C)c3oc(=O)c(CC(=O)N[C@@H](CCCNC(N)=O)C(=O)O)c(C)c3cc2c1C	33	52*	25	3	30	43*	-7	Scp1 DSF=-7
O=C(NCc1ccc(F)cc1)C1CC(=O)N(CCc2ccccc2)C1 (centres undefined)	2	-10	4	0	-1	-7	-11
COCCCNc1cc(C)nc2ccccc12	3	0	-1	26	0	.	.
